Test results taken from ChEMBL document CHEMBL5252662, “Rimonabant-Based Compounds Bearing Hydrophobic Amino Acid Derivatives as Cannabinoid Receptor Subtype 1 Ligands” (ACS Med Chem Lett, 2023).
Active and inactive are the calls of the source. The rule behind the calls is not given here.

Experiments:
Mus musculus [1] = assay: Antinociceptive activity in CD-1 mouse assessed as increase in response time to thermal nociceptive stimuli at 10 ug, icv measured after 60 mins by hot plate test; format: functional, organism-based; settings: dose 10.0 µg
How it was run: (§1)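 Single i.c.v. injection of 10 μg/10 μL; vehicle saline with 0.1% v/v DMSO. Response latency to thermal stimulus on hot plate recorded over time after dosing. Expressed as % maximum possible effect (%MPE) ± SEM, N = 7.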

Mus musculus [2] = assay: Induction of food uptake in CD-1 mouse model at 10 mg/kg, ip measured after 1 hr; format: functional, organism-based
How it was run: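 Mice dosed i.p. at 10 mg/kg and left 30 min. Each was then placed in an individual cage with 2 g of standard chow, and intake was measured over a 1 h test. Mean ± SEM from the same seven mice at each dose, compared with vehicle-treated animals.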

Mus musculus [3] = assay: Anti-inflammatory activity against zymosan-induced paw edema CD-1 mouse model assessed as reduction of increased paw volume at 100 ug,sc administered 30 mins prior to zymosan challenge and measured after 1 to 4 hrs; format: functional, organism-based; settings: dose 100.0 µg, time lower […], time upper […]
Mus musculus [4] = assay: Antinociceptive activity in CD-1 mouse assessed as increase in response time to thermal nociceptive stimuli at 10 ug, icv measured at 15 to 120 mins; format: functional, organism-based; settings: dose 10.0 µg, time lower […], time upper […]; how it was run: as §1
Cannabinoid receptor 1 [5] = molecular target: T1, Cannabinoid receptor 1 (Rattus norvegicus, UniProt P20272); assay: Displacement of [3H]-WIN55212-2 from CB1R in rat brain membranes incubated for 60 mins by radioligand competitive binding assay; format: cell membranes, Membrane
T1 sequence (P20272 whole entry): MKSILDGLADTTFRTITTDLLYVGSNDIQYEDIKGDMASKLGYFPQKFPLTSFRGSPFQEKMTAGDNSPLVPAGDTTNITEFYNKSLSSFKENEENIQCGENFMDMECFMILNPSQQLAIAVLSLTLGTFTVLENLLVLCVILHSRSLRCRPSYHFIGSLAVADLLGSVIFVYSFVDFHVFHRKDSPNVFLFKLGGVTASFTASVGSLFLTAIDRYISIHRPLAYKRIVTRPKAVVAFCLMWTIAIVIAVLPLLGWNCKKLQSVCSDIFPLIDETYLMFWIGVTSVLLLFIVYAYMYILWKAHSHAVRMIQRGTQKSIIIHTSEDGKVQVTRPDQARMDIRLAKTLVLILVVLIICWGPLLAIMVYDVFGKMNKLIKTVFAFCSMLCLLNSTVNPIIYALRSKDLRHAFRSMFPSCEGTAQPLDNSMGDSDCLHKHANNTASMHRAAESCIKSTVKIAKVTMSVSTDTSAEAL

Cannabinoid receptor 1 [6] = molecular target: T1, Cannabinoid receptor 1; assay: Agonist activity at rat brain membrane CB1 receptor assessed as stimulation of [35S]GTPgammaS binding incubated for 60 mins; format: cell membranes
[7] = molecular target: Cannabinoid receptor 1 (Rattus norvegicus) (UniProt P20272); assay: Agonist activity at rat brain membrane CB1 receptor assessed as stimulation of [35S]GTPgammaS binding incubated for 60 mins relative to control; format: cell membranes; settings: filed as agonist
Sequence of Cannabinoid receptor 1 (Rattus norvegicus) (P20272 whole entry): as above

Structure (SMILES)	Activity (Mus musculus [2])	Ki (Cannabinoid receptor 1 [5])	further results
Cc1c(C(=O)c2cccc3ccccc23)c2cccc3c2n1[C@H](CN1CCOCC1)CO3	–	–	Activity (Mus musculus [1]): Active
CNC(=O)[C@@H](NC(=O)c1nn(-c2ccc(Cl)cc2)c(-n2cccc2)c1C)C(C)(C)C	Active	–	Activity (Mus musculus [3]): Active; Activity (Mus musculus [4]): Active
Cc1c(C(=O)N[C@H](C(=O)O)C(C)(C)C)nn(-c2ccc(Cl)cc2Cl)c1-n1cccc1Cl	–	Not Active	–
CC(C)(C)[C@H](NC(=O)c1cc(-n2cccc2)n(-c2ccccc2)n1)C(=O)O	–	Not Active	–
COC(=O)[C@@H](NC(=O)c1cc(-n2cccc2)n(-c2ccccc2)n1)C(C)(C)C	Active	–	–
CC(C)[C@H](NC(=O)c1cc(-n2cccc2)n(-c2ccccc2)n1)C(=O)O	–	Not Active	–
COC(=O)[C@@H](NC(=O)c1nn(-c2ccc(Cl)cc2)c(-n2cccc2)c1C)C(C)(C)C	inactive	–	–
Cc1c(C(=O)N[C@H](C(=O)O)C(C)(C)C)nn(-c2ccccc2)c1-n1cccc1	–	Not Active	–
Cc1c(C(=O)N[C@H](C(=O)O)C(C)C)nn(-c2ccc(Cl)cc2)c1-n1cccc1	–	Not Active	–
CC(C)(C)[C@H](NC(=O)c1cc(-n2cccc2)n(-c2ccc(Cl)cc2)n1)C(=O)O	–	Not Active	–
COC(=O)[C@@H](NC(=O)c1cc(-n2cccc2)n(-c2ccc(Cl)cc2)n1)C(C)C	inactive	–	–
Cc1c(C(=O)N[C@H](C(N)=O)C(C)C)nn(-c2ccc(Cl)c(Cl)c2)c1-n1cccc1Cl	–	–	Ki (Cannabinoid receptor 1 [5]; read-out: Ki): 446 nM; EC50 (Cannabinoid receptor 1 [6]): 849 nM; Emax [7]: 60%
Cc1c(C(=O)N[C@H](C(N)=O)C(C)(C)C)nn(-c2ccc(Cl)c(Cl)c2)c1-n1cccc1Cl	inactive	–	Ki (Cannabinoid receptor 1 [5]; read-out: Ki): 45 nM; EC50 (Cannabinoid receptor 1 [6]): 1870 nM; Emax [7]: 70%
CC(C)[C@H](NC(=O)c1cc(-n2cccc2)n(-c2ccccc2)n1)C(N)=O	–	Not Active	–
COC(=O)[C@@H](NC(=O)c1cc(-n2cccc2)n(-c2ccc(Cl)cc2)n1)C(C)(C)C	inactive	–	–
COC(=O)[C@@H](NC(=O)c1nn(-c2ccc(Cl)cc2Cl)c(-n2cccc2Cl)c1C)C(C)C	Active	–	–
Cc1c(C(=O)N[C@H](C(=O)O)C(C)C)nn(-c2ccccc2)c1-n1cccc1	–	Not Active	–
CC(C)[C@H](NC(=O)c1cc(-n2cccc2)n(-c2ccc(Cl)cc2)n1)C(=O)O	–	Not Active	–
Cc1c(C(=O)N[C@H](C(N)=O)C(C)(C)C)nn(-c2ccc(Cl)cc2)c1-n1cccc1	inactive	–	–
Cc1c(C(=O)N[C@H](C(=O)O)C(C)C)nn(-c2ccc(Cl)cc2Cl)c1-n1cccc1Cl	–	Not Active	–
CNC(=O)[C@@H](NC(=O)c1nn(-c2ccc(Cl)cc2Cl)c(-n2cccc2Cl)c1C)C(C)(C)C	–	Not Active	–
Cc1c(C(=O)N[C@H](C(N)=O)C(C)(C)C)nn(-c2ccccc2)c1-n1cccc1	inactive	–	–
